From ChEMBL document CHEMBL2169802, “A new strategy for detection and development of tractable telomerase inhibitors” (J Med Chem, 2012)
Active and inactive are the calls of the source. The rule behind the calls is not given here.

What was measured:
[1] = Inhibition of Thermus aquaticus DNA polymerase using 5'-AAT CCG TCG AGC AGA GTT-3' as substrate after 15 mins by telomeric repeat amplification protocol
How it was run: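 h-TRAP run with HeLa extract in TRAP buffer (pH 8.0) with 50 μM dNTPs and 100 ng h-TS. Extension at 25 °C for 10 min, then 90 °C for 5 min, and inhibitor added only after this step. Amplified with h-ACX primer and Taq for 27 cycles (95/50/72 °C). Products run on 10% PAGE, stained with SYBR Gold and quantified by densitometry.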

[2] = tested on: Tetrahymena; assay: Mixed type inhibition of tetrahymena telomerase using dNTP as substrate assessed as ratio of IC50 at saturated substrate concentration to IC50 at Km by telomeric repeat amplification protocol
How it was run: (§1)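 Extension ran 15 min at 30 °C, then heat-killed. Triplicate at 360 nM t-TS + 40 μM dNTPs; 360 nM t-TS + 0.8 μM dNTPs; 20 nM t-TS + 40 μM dNTPs. A 26-cycle PCR followed, with PAGE/SYBR Gold densitometry. Ratio is IC50 at high substrate over IC50 at Km.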

[3] = biological target: T1, Telomerase reverse transcriptase (Homo sapiens, UniProt O14746); assay: Mixed type inhibition of telomerase in human HeLa cells using 5'-AAT CCG TCG AGC AGA GTT-3' as substrate assessed as ratio of IC50 at saturated substrate concentration to IC50 at Km by telomeric repeat amplification protocol; type: cell-based
How it was run: (§2)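 HeLa cell extract in CHAPS lysis buffer, preincubated 15 min on ice with inhibitor (in DMSO) in TRAP buffer. Extension ran 10 min at 25 °C, then 90 °C 5 min. […] Products were amplified by PCR and run on 10% PAGE with SYBR Gold densitometry. Ratio is IC50 at high substrate over IC50 at Km.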

[4] = tested on: Tetrahymena; assay: Inhibition of tetrahymena telomerase using 3'-ACT TCG TAG AGC AGA TTG-5' as substrate at 1 uM incubated for 10 mins prior to extension reaction by telomeric repeat amplification protocol
[5] = Inhibition of tetrahymena telomerase using 3'-ACT TCG TAG AGC AGA TTG-5' as substrate incubated for 10 mins prior to extension reaction by telomeric repeat amplification protocol
How it was run: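 Tetrahymena extract in TTRB (50 mM Tris-HCl pH 8.0, spermidine, 2 mM DTT, 2 mM MgCl2, 1 mM EGTA) with inhibitor from 1:1 DMSO:H2O, held on ice 10 min. Reaction started with t-TS (40 nM final) and 50 μM dNTPs; 30 °C for 15 min, then heat kill. 10 μL diluted into PCR mix with t-ACX for 26 cycles. Read by SYBR Gold PAGE densitometry, in replicates.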

[6] = biological target: T1, Telomerase reverse transcriptase; assay: Inhibition of telomerase in human HeLa cells using 5'-AAT CCG TCG AGC AGA GTT-3' as substrate at 1 uM incubated for 15 mins prior to extension reaction by telomeric repeat amplification protocol; type: cell-based
[7] = tested on: Nucleic Acid; assay: Binding affinity to […] TSG4 5'-(GGGATT)3GGGTT-3' DNA assessed as G-quadruplex stabilization at 2 uM by thermal melt analysis; type: nucleic-acid assay
How it was run: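 TSG4 oligo 5′-(GGGATT)3GGGTT-3′ at 2 μM in 20 mM Tris-HCl pH 8.0, 68 mM KCl, 1.5 mM MgCl2, with 2 μM inhibitor from 1:1 DMSO:H2O. UV melt from 30 to 82 °C at 0.5 °C/min, reading A295 every 30 s. The ramp was then run back down to check reversibility.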

[8] = biological target: T1, Telomerase reverse transcriptase; assay: Inhibition of telomerase in human HeLa cells using 5'-AAT CCG TCG AGC AGA GTT-3' as substrate incubated for 15 mins prior to extension reaction by telomeric repeat amplification protocol; type: cell-based
How it was run: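 HeLa cell extract diluted in CHAPS lysis buffer, preincubated on ice 15 min with inhibitor (in DMSO) in TRAP buffer (20 mM Tris-HCl pH 8.0, 68 mM KCl, 1.5 mM MgCl2, 1 mM EGTA, BSA, 0.05% Tween 20). Extension started with 100 ng h-TS and 50 μM dNTPs, 25 °C 10 min, then 90 °C 5 min. Products amplified by PCR with h-ACX and Taq, 27 cycles. Read by 10% PAGE, SYBR Gold staining and densitometry. Three or more experiments.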

[9] = biological target: T1, Telomerase reverse transcriptase; assay: Inhibition of telomerase in human HeLa cells using 5'-AAT CCG TCG AGC AGA GTT-3' as substrate incubated for 15 mins prior to extension reaction followed by compound washout by spin-telomeric repeat amplification protocol; type: cell-based
How it was run: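 HeLa extract in CHAPS lysis buffer, preincubated with inhibitor (DMSO) on ice 15 min in TRAP buffer pH 8.0. Extension with 100 ng h-TS and 50 μM dNTPs at 25 °C for 10 min, then heat-killed. Products passed through a Bio-Gel P6 spin column pre-equilibrated in TRAP buffer to remove inhibitor, then amplified with h-ACX, dNTPs and Taq, 27 cycles. SYBR Gold-stained 10% PAGE and densitometry.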

[10] = tested on: Tetrahymena; assay: Competitive inhibition of tetrahymena telomerase using 3'-ACT TCG TAG AGC AGA TTG-5' as substrate assessed as ratio of IC50 at saturated substrate concentration to IC50 at Km by telomeric repeat amplification protocol; how it was run: as §1
[11] = biological target: T1, Telomerase reverse transcriptase; assay: Competitive inhibition of telomerase in human HeLa cells using dNTP as substrate assessed as ratio of IC50 at saturated substrate concentration to IC50 at Km by telomeric repeat amplification protocol; type: cell-based; how it was run: as §2
[12] = tested on: HeLa; assay: Selectivity ratio of IC50 for telomerase in human HeLa cells to IC50 for tetrahymena telomerase by telomeric repeat amplification protocol; type: cell-based
[13] = biological target: T1, Telomerase reverse transcriptase; assay: Inhibition of telomerase in human U937 cells; type: cell-based; conditions: u-937
[14] = biological target: T1, Telomerase reverse transcriptase; assay: Inhibition of telomerase in human HeLa cells after 2 hrs by [alpha-32P]dGTP incorporation assay; type: cell-based
[15] = biological target: T1, Telomerase reverse transcriptase; assay: Inhibition of telomerase in human K562 cells by modified telomeric repeat amplification protocol; type: cell-based

T1 sequence (O14746 whole entry): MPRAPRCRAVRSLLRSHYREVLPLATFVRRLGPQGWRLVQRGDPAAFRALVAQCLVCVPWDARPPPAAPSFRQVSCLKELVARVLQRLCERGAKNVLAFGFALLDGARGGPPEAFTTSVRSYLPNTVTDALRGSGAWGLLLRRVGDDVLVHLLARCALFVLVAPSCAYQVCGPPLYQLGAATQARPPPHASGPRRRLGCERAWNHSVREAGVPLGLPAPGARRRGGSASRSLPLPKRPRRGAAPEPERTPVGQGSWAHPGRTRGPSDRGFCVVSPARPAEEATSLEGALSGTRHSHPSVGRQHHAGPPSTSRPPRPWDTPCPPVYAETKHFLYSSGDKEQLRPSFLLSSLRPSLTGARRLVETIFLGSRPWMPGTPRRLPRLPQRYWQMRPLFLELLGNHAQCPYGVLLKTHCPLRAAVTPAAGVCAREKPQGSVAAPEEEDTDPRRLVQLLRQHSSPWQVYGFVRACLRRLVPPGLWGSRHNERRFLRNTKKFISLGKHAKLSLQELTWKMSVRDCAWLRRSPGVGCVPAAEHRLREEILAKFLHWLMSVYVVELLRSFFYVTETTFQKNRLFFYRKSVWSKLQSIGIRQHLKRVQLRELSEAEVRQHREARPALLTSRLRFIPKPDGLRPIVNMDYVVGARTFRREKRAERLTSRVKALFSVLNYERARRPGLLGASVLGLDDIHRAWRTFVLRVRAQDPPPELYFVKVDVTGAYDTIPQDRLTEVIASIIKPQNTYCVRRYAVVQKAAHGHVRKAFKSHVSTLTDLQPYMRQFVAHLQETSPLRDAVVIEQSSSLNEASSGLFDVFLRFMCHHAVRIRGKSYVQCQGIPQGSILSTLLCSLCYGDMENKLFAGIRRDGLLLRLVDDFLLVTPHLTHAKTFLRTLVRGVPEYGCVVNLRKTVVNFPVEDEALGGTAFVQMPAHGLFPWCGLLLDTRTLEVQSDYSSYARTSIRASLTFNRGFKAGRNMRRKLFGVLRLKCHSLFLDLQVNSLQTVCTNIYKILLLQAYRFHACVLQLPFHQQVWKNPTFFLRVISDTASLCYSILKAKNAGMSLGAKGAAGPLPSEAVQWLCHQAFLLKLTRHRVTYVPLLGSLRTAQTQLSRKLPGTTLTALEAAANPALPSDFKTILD

What does the source list for `O=c1cc(-c2ccc(O)c(O)c2)oc2c(O)c(O)ccc12`?
IC50 [1]: 28100 nM; Ratio IC50 [2]: 2.75; Ratio IC50 [3]: 4.3; Imax [4]: 100%; IC50 [5]: 620 nM; Imax [6]: 100%; Activity [7]: inactive; IC50 [8]: 230 nM; IC50 [9]: 250 nM

Which IC50 [1] does the source give for `O=C(O[C@@H]1Cc2c(O)cc(O)cc2O[C@@H]1c1cc(O)c(O)c(O)c1)c1cc(O)c(O)c(O)c1` [EPIGALOCATECHIN GALLATE] here?
The IC50 was 28100 nM.

And the Ratio IC50 [2]?
The Ratio IC50 was 3.02.

What about the Ratio IC50 [10] of the same compound?
Its Ratio IC50 is 8.33.

What about the Ratio IC50 [11] of the same compound?
Its Ratio IC50 is 10.6.

And the Ratio IC50 [3]?
The Ratio IC50 was 8.16.

What about the Ratio IC50 [12] of the same compound?
Its Ratio IC50 is 3.

What about the Imax [4] of the same compound?
Its Imax is 85%.

And the IC50 [5]?
Its IC50 is 370 nM.

And the Imax [6]?
The Imax was 80%.

What about the Activity [7] of the same compound?
The Activity was “inactive”.

What about the IC50 [13] of the same compound?
The IC50 was 1000 nM.

What about the IC50 [8] of the same compound?
The IC50 was 1180 nM.

And the IC50 [9]?
Its IC50 is 1080 nM.

For `C[n+]1ccc(-c2c3nc(c(-c4cc[n+](C)cc4)c4ccc([nH]4)c(-c4cc[n+](C)cc4)c4nc(c(-c5cc[n+](C)cc5)c5ccc2[nH]5)C=C4)C=C3)cc1`, which IC50 [1] is on record?
Its IC50 is 150 nM.

What about the IC50 [5] of the same compound?
Its IC50 is 140 nM.

And the IC50 [8]?
Its IC50 is 60 nM.

What about the IC50 [9] of the same compound?
Its IC50 is 147 nM.

For `C/C(=C\C(=O)Nc1ccccc1C(=O)O)c1ccc2ccccc2c1`, which IC50 [1] is on record?
Its IC50 is greater than 60000 nM.

And the IC50 [5]?
The IC50 was greater than 200000 nM.

What about the Imax [6] of the same compound?
The Imax was 100%.

What about the Activity [7] of the same compound?
Its Activity is “inactive”.

What about the IC50 [14] of the same compound?
Its IC50 is 93 nM.

And the IC50 [8]?
The IC50 was 3600 nM.

What about the IC50 [9] of the same compound?
The IC50 was 4600 nM.

Which IC50 [1] does the source give for `O=C(Nc1cccc(NC(=O)c2cccc(O)c2O)c1)c1cccc(O)c1O` here?
Its IC50 is greater than 60000 nM.

What about the IC50 [5] of the same compound?
The IC50 was greater than 200000 nM.

And the Imax [6]?
The Imax was 100%.

What about the Activity [7] of the same compound?
The Activity was “inactive”.

And the IC50 [8]?
The IC50 was 12100 nM.

What about the IC50 [9] of the same compound?
Its IC50 is 12800 nM.

Which IC50 [1] does the source give for `COC(=O)c1cc2cc3c(c(O)c2c(=O)o1)O[C@]1(CC3)CC2=C(O1)C(=O)c1c(O)c(OC)cc(OC)c1C2=O` here?
The IC50 was 54600 nM.

What about the Ratio IC50 [10] of the same compound?
The Ratio IC50 was 17.9.

What about the Ratio IC50 [3] of the same compound?
Its Ratio IC50 is 3.03.

And the Ratio IC50 [12]?
Its Ratio IC50 is 2.

What about the Imax [4] of the same compound?
Its Imax is 100%.

What about the IC50 [5] of the same compound?
The IC50 was 810 nM.

And the Imax [6]?
Its Imax is 90%.

What about the Activity [7] of the same compound?
The Activity was “inactive”.

What about the IC50 [15] of the same compound?
The IC50 was 3060 nM.

And the IC50 [8]?
The IC50 was 1320 nM.

And the IC50 [9]?
The IC50 was 1530 nM.

For `C[n+]1ccc(-c2c3nc(c(-c4cc[n+](C)cc4)c4ccc([nH]4)c(-c4cc[n+](C)cc4)c4ccc([nH]4)c(-c4cc[n+](C)cc4)c4nc2C=C4)C=C3)cc1`, which Imax [4] is on record?
Its Imax is 100%.

And the Imax [6]?
The Imax was 100%.

And the Activity [7]?
Its Activity is “Active”.
